Results published in ChEMBL document CHEMBL4219235, “Novel fatty acid chain modified GLP-1 derivatives with prolonged in vivo glucose-lowering ability and balanced glucoregulatory activity” (Bioorg Med Chem, 2018).
Activity calls are given as the source filed them.

Key:
Mus musculus [1] = assay: Antidiabetic activity in STZ/diet-induced obese C57BL/6 mouse assessed as reduction in serum ALT level at 25 nmol/kg, ip administered daily for 4 weeks measured post last dose; format: functional, organism-based
Outline: (§1)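 Male C57BL/6J DIO mice on high-fat diet were treated for 4 weeks with saline as control; LFD-fed mice (n = 6/group) were used as normal reference. Water intake, food intake and body weight were recorded daily. Terminal serum leptin and adiponectin were measured by ELISA. TC, TG, HDL, LDL, ALT and AST were measured on a clinical chemistry analyzer.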

Mus musculus [2] = assay: Antidiabetic activity in STZ/diet-induced obese C57BL/6 mouse assessed as reduction in cumulative water intake at 25 nmol/kg, ip administered daily for 4 weeks measured daily during compound dosing relative to control; format: functional; parameters: scale not given: the % may be the effect or the level left; outline: as §1
Mus musculus [3] = assay: Antidiabetic activity in STZ/diet-induced obese C57BL/6 mouse assessed as reduction in serum leptin level at 25 nmol/kg, ip administered daily for 4 weeks measured post last dose; format: functional; outline: as §1
Mus musculus [4] = assay: Hypoglycemic activity in STZ-induced diabetic Kunming mouse model assessed as time required to reduce blood glucose level of […] at 25 nmol/kg, ip administered as single dose; format: functional
Outline: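 Non-fasted STZ-diabetic Kunming mice with free access to food and water received a single i.p. injection (25 or 150 nmol/kg) or saline; n = 6/group. Blood glucose was followed over time.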

Rattus norvegicus = assay: Antidiabetic activity in Sprague-Dawley rat assessed as reduction in blood glucose AUC at 25 nmol/kg, ip treated 30 mins prior to glucose challenge measured at 15 mins interval for 180 mins by OGTT; format: functional, organism-based
Mus musculus [5] = assay: Antidiabetic activity in STZ/diet-induced obese C57BL/6 mouse assessed as reduction in size of white adipocytes at 25 nmol/kg, ip administered daily for 4 weeks measured post last dose; format: functional, organism-based
Mus musculus [6] = assay: Antidiabetic activity in STZ-induced diabetic Kunming mouse model assessed as increase in islet beta-cell area 25 nmol/kg, ip administered once daily for 3 weeks measured post last dose by hematoxylin and eosin staining based assay; format: functional, organism-based
Outline: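 STZ-diabetic mice were dosed 25 nmol/kg i.p. once daily; normal mice and saline-treated mice served as references. After 21 days the pancreas was fixed, sectioned at 5 µm and stained with H&E. Islet area was measured by manually tracing the islet perimeter; n = 6/group.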

Mus musculus [7] = assay: Antidiabetic activity in STZ/diet-induced obese C57BL/6 mouse assessed as reduction in serum total cholesterol level at 25 nmol/kg, ip administered daily for 4 weeks measured post last dose; format: functional, organism-based; outline: as §1
Mus musculus [8] = assay: Antidiabetic activity in C57BL/6 mouse assessed as reduction in blood glucose AUC (0 to 120 mins) at 25 nmol/kg, ip treated 30 mins prior to glucose challenge by IPGTT; format: functional, organism-based
Outline: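 Male C57BL/6 mice, 6 weeks old, fasted overnight (12 h), n = 6/group; given 25 nmol/kg or saline i.p., then i.p. glucose challenge (2.0 g/kg) 30 min later, set as 0 h. Glucose challenges were repeated at 6 h intervals to mimic three meals a day. Blood glucose was followed and AUC calculated.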

Mus musculus [9] = assay: Hypoglycemic activity in STZ-induced diabetic Kunming mouse model assessed as time required to reduce blood glucose level of […] at 150 nmol/kg, ip administered as single dose; format: functional
Outline: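 Non-fasted STZ-diabetic Kunming mice with free access to food and water received a single i.p. injection (25 or 150 nmol/kg) or saline; n = 6/group. Blood glucose was followed over time. Euglycemic duration was defined as time below 8.35 mmol/L, and glucose AUC0–36h was calculated.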

Mus musculus [10] = assay: Antidiabetic activity in STZ/diet-induced obese C57BL/6 mouse assessed as increase in serum adiponectin level at 25 nmol/kg, ip administered daily for 4 weeks measured post last dose; format: functional, organism-based; outline: as §1

**Q.** `CC[C@H](C)[C@H](NC(=O)[C@H](Cc1ccccc1)NC(=O)[C@H](CCC(=O)O)NC(=O)[C@H](CCCCN)NC(=O)[C@H](C)NC(=O)[C@H](C)NC(=O)[C@H](CCC(N)=O)NC(=O)CNC(=O)[C@H](CCC(=O)O)NC(=O)[C@H](CC(C)C)NC(=O)[C@H](Cc1ccc(O)cc1)NC(=O)[C@H](CO)NC(=O)[C@H](CO)NC(=O)[C@@H](NC(=O)[C@H](CC(=O)O)NC(=O)[C@H](CO)NC(=O)[C@@H](NC(=O)[C@H](Cc1ccccc1)NC(=O)[C@@H](NC(=O)CNC(=O)[C@H](CCC(=O)O)NC(=O)CNC(=O)[C@@H](N)Cc1cnc[nH]1)[C@@H](C)O)[C@@H](C)O)C(C)C)C(=O)N[C@@H](C)C(=O)N[C@@H](Cc1c[nH]c2ccccc12)C(=O)N[C@@H](CC(C)C)C(=O)N[C@H](C(=O)N[C@@H](CCCCN)C(=O)NCC(=O)N[C@@H](CCCNC(=N)N)C(=O)N[C@@H](CSC1CC(=O)N(CCCCCCCCCCCC(=O)O)C1=O)C(N)=O)C(C)C` (stereo partly specified) was tested. Which Activity (Mus musculus [1]) did it give?
**A.** Active

**Q.** And the Activity (Mus musculus [2])?
**A.** <=33.5%

**Q.** And the Activity (Mus musculus [3])?
**A.** 2.5 ng/mL

**Q.** What about the Time (Mus musculus [4]) of the same compound?
**A.** 9.7 h

**Q.** And the Activity (Rattus norvegicus)?
**A.** Active

**Q.** And the Activity (Mus musculus [5])?
**A.** Active

**Q.** And the Activity (Mus musculus [6])?
**A.** Active

**Q.** What about the Activity (Mus musculus [7]) of the same compound?
**A.** Active

**Q.** And the Activity (Mus musculus [8])?
**A.** Active

**Q.** And the Time (Mus musculus [9])?
**A.** 11.5 h

**Q.** And the Activity (Mus musculus [10])?
**A.** Active
